PubChem BioAssay AID624467 (The Scripps Research Institute Molecular Screening Center, 2012)
Among all 360,000 compounds or so, about 3,600 (1%) were called active. The entries come from a sample that favours actives as a whole. A number with no mark means an inactive call.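 How the source made its calls: active means activation above the mean activation of all test compounds in the run plus 3 SD (cut at about 38% in these data); inactive means the rest.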

The compounds below were run against Trace amine-associated receptor 1 (Homo sapiens) (UniProt Q96RJ0) (assay: activators of TAAR1 calcium mobilization – Fluo-8 calcium fluorescence, CHO RD-HGA16 cells, primary screen (AID 624467)). Details: CHO RD-HGA16 TAAR1, Fluo-8 calcium fluorescence; at 3 µM; active compounds read high; vehicle wells 0%, saturating PEA agonist 100%.
Trace amine-associated receptor 1 (Homo sapiens), sequence (Q96RJ0 whole entry, looked up): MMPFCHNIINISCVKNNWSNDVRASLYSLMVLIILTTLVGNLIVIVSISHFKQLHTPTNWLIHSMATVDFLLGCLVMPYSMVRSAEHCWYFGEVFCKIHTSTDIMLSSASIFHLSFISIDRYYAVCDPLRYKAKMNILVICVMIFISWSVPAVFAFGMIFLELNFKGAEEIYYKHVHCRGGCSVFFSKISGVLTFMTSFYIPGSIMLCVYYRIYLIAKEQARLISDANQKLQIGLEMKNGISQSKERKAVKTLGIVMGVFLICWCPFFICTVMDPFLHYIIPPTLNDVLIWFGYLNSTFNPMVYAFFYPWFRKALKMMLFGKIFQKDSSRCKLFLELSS
How it was run: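 Signal – calcium-sensitive Fluo-8 signal, excitation 470-495, emission 515-575 nm · System – RD-HGA16 (CHO) cells co-expressing Gα16 and hTAAR1 · Incubation – 17-24 h seeding, 75 min 37 °C dye, 30 min RT · Compound dosing – 3 µM single concentration · Repeats – no replicates (n 1)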

SMILES	activation
O=C(NCCOc1ccccc1F)Nc1ccc(Br)cc1	12%
COc1ccc(S(=O)(=O)Nc2ccc3c(c2)C(=O)N([C@H](C)CO)C[C@H](C)[C@@H](CN(C)C)OCCCC[C@H](C)O3)cc1	1.27%
Cc1[nH]nc2c1C(c1ccc(Br)cc1)NC2=O (stereo not given)	0.5%
Cc1nn2c3cc(N4CCOCC4)ccc3nc2c2ccccc12	2.7%
Nc1c(NCCc2ccccc2)c2ccccc2oc1=O	88.1% (active)
COc1ccc(-c2c(C#Cc3ccccc3)c3ccccc3n2C)cc1	1.86%
CCCc1nc2c(c(=O)c3ccccc3n2C)c(=O)n1C1CCCCCC1	46.7% (active)
COc1cc(/C=C2\SC(=O)NC2=O)ccc1OCc1ccc(Cl)nc1	0.37%
CCc1ccc2oc(-c3ccc(N)cc3)nc2c1	11.3%
CC(=NNC(N)=O)c1ccc(Cl)c(-n2cccc2)c1	0.51%
COc1ccc2cc(-c3[nH]ncc3CNCCn3nc(C)cc3C)ccc2c1	44% (active)
Cc1ccc(C)c(-n2nnnc2SCC(=O)c2c(N)n(C)c(=O)n(C)c2=O)c1	2.95%
CCN(CC)C(=O)CS(=O)CC(=O)Nc1cc(OCCOC)c(Cl)cc1Cl (stereo not given)	5.84%
O=C(O)CC(SCC(=O)Nc1ccc(Br)cc1)C(=O)O (stereo not given)	5.77%
CCOC(=O)c1cnc(SC)nc1Sc1ccc(Cl)cc1Cl	9.74%
Nc1cc(OC(=O)c2ccccc2Br)nn1S(=O)(=O)c1ccccc1	78% (active)
O=C1CC(c2ccccc2)CC(O)=C1C=NCCN1CCOCC1 (stereo not given)	2.73%
O=C(CCC(=O)n1ncc2ccccc21)NCc1ccccc1Cl	0.3%
C=C1CCC(N(O)c2cc(C)on2)C(=C)CCC2C1CC2(C)C (stereo not given)	2.74%
N/C(=N\c1nc2ccccc2o1)NC(=O)C(Cc1ccccc1)N1C(=O)c2ccccc2C1=O (stereo not given)	-1.96%
CCc1ccc(/C=N/NC(=O)c2nnn(-c3nonc3N)c2CN2CCc3ccccc32)cc1	4.17%
O=C(N[C@H](C(=O)N1CCC[C@H]1C(=O)NCCc1ccccc1Cl)c1ccccc1)c1ccccc1	57.5% (active)
CC(C)OC(=O)Cn1nc(C(F)(F)F)c2c1CCCC2	3.22%
Cc1ccc(O)c(-c2cc(C(=O)NCc3ccccc3)[nH]n2)c1	8.4%
COc1ccc(C(=O)N2CCCCC2c2cc(C(=O)Nc3ccccc3)no2)cc1 (stereo not given)	-0.19%
